Test results reported in ChEMBL document CHEMBL1131133, “A novel class of adenosine A3 receptor ligands. 1. 3-(2-Pyridinyl)isoquinoline derivatives” (J Med Chem, 1998).

How the values were obtained:
[1] = target: Adenosine receptor A2a (Rattus norvegicus) (UniProt P30543); assay: Displacement of specific [3H]CGS-21680 binding in rat striatal membrane (Adenosine A2A receptor) at concentration of […].; format: cell membranes; conditions: Striatum
Summary of the method: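 A2A binding used rat striatal membranes and [3H]CGS 21680. Percentage displacement of specific binding was measured at one fixed test-compound concentration (n = 2-3).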

[2] = target: T1, Adenosine receptor A1 (Rattus norvegicus) (UniProt P25099); assay: Displacement of specific [3H]DPCPX binding at rat cortical membrane (Adenosine A1 receptor) at concentration of […].
T1 sequence (whole entry): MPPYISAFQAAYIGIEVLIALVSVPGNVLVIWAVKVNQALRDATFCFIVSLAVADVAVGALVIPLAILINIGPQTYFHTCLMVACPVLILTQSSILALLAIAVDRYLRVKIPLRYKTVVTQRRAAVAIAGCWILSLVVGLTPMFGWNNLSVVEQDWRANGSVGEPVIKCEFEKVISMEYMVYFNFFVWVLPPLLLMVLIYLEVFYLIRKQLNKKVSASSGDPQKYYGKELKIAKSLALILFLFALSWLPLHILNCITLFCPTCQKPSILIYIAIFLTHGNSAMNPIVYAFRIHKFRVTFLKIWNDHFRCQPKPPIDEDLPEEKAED
Summary of the method: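 A1 binding used rat cortical membranes and [3H]DPCPX. Percentage displacement of specific binding was measured at one fixed test-compound concentration (n = 2-3).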

Adenosine receptor A3 [3] = target: T2, Adenosine receptor A3 (Homo sapiens, UniProt P0DMS8); assay: Displacement of specific [125I]AB-MECA binding at human adenosine A3 receptor expressed in HEK 293 cells.; format: cell-based, HEK293
T2 sequence (P0DMS8 whole entry): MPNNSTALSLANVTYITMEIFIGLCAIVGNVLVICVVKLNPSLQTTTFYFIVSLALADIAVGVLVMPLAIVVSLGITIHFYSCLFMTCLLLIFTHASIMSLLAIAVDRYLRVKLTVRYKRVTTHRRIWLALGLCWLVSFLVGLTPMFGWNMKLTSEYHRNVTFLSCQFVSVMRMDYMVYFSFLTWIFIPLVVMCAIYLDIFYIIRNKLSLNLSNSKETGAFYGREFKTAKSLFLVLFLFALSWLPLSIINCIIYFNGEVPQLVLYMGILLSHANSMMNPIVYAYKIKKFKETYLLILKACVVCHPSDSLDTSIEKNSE

[4] = target: T3, Adenosine receptor A3 (Homo sapiens) (UniProt P0DMS8); assay: Displacement of [125I]AB-MECA from human adenosine A3 receptor expressed in HEK 293 cells at […]; format: cell-based; conditions: HEK293
T3 sequence (whole entry): T2 sequence (P0DMS8 whole entry)
Summary of the method: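 Membranes from HEK 293 cells stably expressing the human A3 receptor were incubated with [125I]AB-MECA. Percentage displacement of specific binding was measured at a single test-compound concentration (n = 2-3).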

Adenosine receptor A3 [5] = target: T2, Adenosine receptor A3; assay: biochemical

Chain of Adenosine receptor A2a (Rattus norvegicus) (P30543 whole entry): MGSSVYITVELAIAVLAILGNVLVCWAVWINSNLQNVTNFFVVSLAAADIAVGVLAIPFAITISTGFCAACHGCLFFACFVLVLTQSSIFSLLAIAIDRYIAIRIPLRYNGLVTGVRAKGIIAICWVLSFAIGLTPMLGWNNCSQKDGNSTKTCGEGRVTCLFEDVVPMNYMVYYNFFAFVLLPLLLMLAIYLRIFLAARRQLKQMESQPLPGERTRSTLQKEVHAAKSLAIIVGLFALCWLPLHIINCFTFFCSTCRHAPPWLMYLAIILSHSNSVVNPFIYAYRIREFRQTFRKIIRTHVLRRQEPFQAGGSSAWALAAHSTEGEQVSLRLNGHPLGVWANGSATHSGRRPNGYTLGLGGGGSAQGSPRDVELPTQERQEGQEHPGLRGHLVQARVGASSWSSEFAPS

SMILES	Displacement [1] [%]	Displacement [2] [%]	also measured
CS(=O)(=O)c1nc(-c2ccccn2)cc2ccccc12	54		
Cc1ccc(C(=N)Nc2nc(-c3ccccn3)cc3ccccc23)cc1	34	12	
COC(=O)C1=C2C=CN(C)C=C2c2nc(-c3ccccc3)nn2C1			Ki (Adenosine receptor A3 [3]): 172 nM
CC(=O)N(C(C)=O)c1nc(-c2ccccn2)cc2ccccc12	18	34	
COc1ccc(C(=N)Nc2nc(-c3ccccn3)cc3ccccc23)cc1	5	18	
Cc1cccc(C(=N)Nc2nc(-c3ccccn3)cc3ccccc23)c1	0	43	
N=CNc1nc(-c2ccccn2)cc2ccccc12		47	
COc1cccc(C(=N)Nc2nc(-c3ccccn3)cc3ccccc23)c1	0	43	
N=C(Nc1nc(-c2ccccn2)cc2ccccc12)c1ccc(Cl)cc1	7	20	
N=C(Nc1nc(-c2ccccn2)cc2ccccc12)c1ccc(Cl)c(Cl)c1	2	21	
Cc1cccc(C)c1C(=O)N(C(=O)c1c(C)cccc1C)c1nc(-c2ccccn2)cc2ccccc12	0	0	
Nc1nc2ccc(Cl)cc2c2nc(-c3ccco3)nn12 [CGS-15943]			Ki (Adenosine receptor A3 [5]): 7.9 nM; Ki (Adenosine receptor A3 [3]): 143 nM

Continued, in another order:

Displacement [1] [%]	Displacement [2] [%]	SMILES	also measured
5		CC(C(=O)c1ccccc1)c1nc(-c2ccccn2)cc2ccccc12 (stereo unspecified)	
19		COc1nc(-c2ccccn2)cc2ccccc12	
25	30	CCc1nc(-c2ccccn2)cc2ccccc12	
7		CSc1nc(-c2ccccn2)cc2ccccc12	
28	19	Nc1nc(-c2ccccn2)cc2ccccc12	Displacement [4]: 17%
14	49	N=C(Nc1nc(-c2ccccn2)cc2ccccc12)c1cccc(Cl)c1	
	34	N=C(Nc1nc(-c2ccccn2)cc2ccccc12)c1ccccc1	
31		c1ccc(-c2nc(-c3ccccn3)cc3ccccc23)cc1	
29	43	Clc1nc(-c2ccccn2)cc2ccccc12	
35		Oc1nc(-c2ccccn2)cc2ccccc12	
